ChEMBL document CHEMBL1165991, “Synthesis and in vitro evaluation of novel 1,2,4-triazine derivatives as neuroprotective agents” (Bioorg Med Chem, 2010)
Active and inactive are the calls of the source. No cut-off for these calls is given here.

Columns and labels:
PC-12 [1] = assay: Neuroprotective activity in rat differentiated PC12 cells assessed as protection against H2O2-induced cell death at 10 uM treated 3 hrs before H2O2 challenge measured after 24 hrs by MTT assay relative to control; type: functional
In short: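 Rat PC12 cells grown in DMEM with 10% FBS and penicillin–streptomycin at 37 °C, 5% CO2, then differentiated with NGF (50 ng/ml) every other day for 6 days. Compounds (0.5–20 µM) were added 3 h before H2O2 (150 µM) and kept present for 24 h more. MTT reduction, formazan dissolved in DMSO, A550; % of control cells; mean ± S.D., n = 3.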

PC-12 [2] = assay: Neuroprotective activity in rat undifferentiated PC12 cells assessed as protection against H2O2-induced cell death at 10 uM treated 3 hrs before H2O2 challenge measured after 24 hrs by MTT assay relative to control; type: functional
In short: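 Undifferentiated rat PC12 cells, grown in DMEM with 10% FBS and penicillin–streptomycin at 37 °C, 5% CO2, were seeded in 96-well plates. They were pretreated 3 h with compounds (0.5–20 µM), then exposed to H2O2 for 24 h. Viability was read by MTT reduction, formazan dissolved in DMSO, A550, as % of control; mean ± S.D., n = 3.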

PC-12 [3] = assay: Cytotoxicity against rat differentiated PC12 cells at 0.5 to 20 uM after 24 hrs by MTT assay; type: cell-based; conditions: pc-12, 24 h
In short: (§1)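 PC12 cells grown in DMEM with 10% FBS and penicillin–streptomycin at 37 °C, 5% CO2. Differentiated cells were primed with NGF 50 ng/ml every other day for 6 days; undifferentiated cells had no NGF. Compound 0.5–20 μM without H2O2; MTT read at 24 h. Formazan dissolved in DMSO, A550 as % of control; mean ± S.D., n = 3.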

PC-12 [4] = assay: Cytotoxicity against rat undifferentiated PC12 cells at 0.5 to 20 uM after 24 hrs by MTT assay; type: cell-based; conditions: pc-12, 24 h; in short: as §1
PC-12 [5] = assay: Neuroprotective activity in differentiated rat PC12 cells assessed as protection against H2O2-induced apoptosis at 10 uM treated 3 hrs before H2O2 challenge measured after 24 hrs by acridine orange/ethidium bromide double staining method; type: functional
In short: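 NGF-differentiated PC12 cells were pretreated with compound, then given H2O2 150 μM for 24 h. Cells were harvested, washed in PBS and set to 10^6/ml, then stained with AO/EB (1:1, final 100 μg/ml). Fluorescence microscopy scored viable, early or late apoptotic, and necrotic nuclei in 10 random fields; three repeats.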

PC-12 [6] = assay: Neuroprotective activity in differentiated rat PC12 cells assessed as decrease of H2O2-induced cleaved caspase 3 level treated 3 hrs before H2O2 challenge measured after 24 hrs by Western blot relative to untreated control; type: functional
In short: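 PC12 cells grown in DMEM with 10% FBS at 37 °C, 5% CO2, and differentiated with NGF (50 ng/ml) every other day for 6 days. Pretreated 3 h with compound, then H2O2 (150 μM) added with compound for 24 h. Twenty μg protein run on 12% SDS-PAGE and blotted for cleaved caspase-3, reprobed for β-actin. ECL detection, densitometry ratio, median of three independent experiments.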

PC-12 [7] = assay: Neuroprotective activity in differentiated rat PC12 cells assessed as inhibition of H2O2-induced NF-kappaB nucleus accumulation treated 3 hrs before H2O2 challenge measured after 24 hrs by Western blot relative to untreated control; type: functional
In short: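 Differentiated PC12 cells were pretreated 3 h with compound, then given H2O2 150 μM for 24 h. Nuclear protein (20 μg) was run on 12% SDS–PAGE, blotted to PVDF, probed with anti-NF-κB and reprobed for β-actin, with ECL detection. Band densities were taken as a ratio; median of three independent experiments.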

PC-12 [8] = assay: Neuroprotective activity in rat differentiated PC12 cells assessed as protection against H2O2-induced cell death at 0.5 to 20 uM treated 3 hrs before H2O2 challenge measured after 24 hrs by MTT assay relative to control; type: functional, cell-based
In short: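 NGF-differentiated PC12 cells (50 ng/ml every other day, 6 days) were pretreated 3 h with compound at 0.5–20 μM, then given H2O2 150 μM with compound for a further 24 h. Viability by MTT: formazan in DMSO, A550, expressed as % of control cells; mean ± S.D., n = 3.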

PC-12 [9] = assay: Neuroprotective activity in rat NGF treated differentiated PC12 cells assessed as restoration of H2O2-induced neuronal shape change at 10 uM treated 3 hrs before H2O2 challenge measured after 24 hrs by fluorescence microscopy analysis; type: functional, cell-based
In short: (§2)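 PC12 cells were differentiated with NGF 50 ng/ml for 6 days, pretreated 3 h with compound, then exposed to H2O2 150 μM for 24 h. Morphology was judged by microscopy: cell shape, attachment to the plate surface and inter-neuronal networks.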

PC-12 [10] = assay: Neuroprotective activity in rat NGF treated differentiated PC12 cells assessed as restoration of H2O2-induced detached from culture plate at 10 uM treated 3 hrs before H2O2 challenge measured after 24 hrs by fluorescence microscopy analysis; type: functional, cell-based; in short: as §2
PC-12 [11] = assay: Neuroprotective activity in rat NGF treated differentiated PC12 cells assessed as restoration of H2O2-induced network changes at 10 uM treated 3 hrs before H2O2 challenge measured after 24 hrs by fluorescence microscopy analysis; type: functional, cell-based; in short: as §2

SMILES: CCSc1nnc(-c2ccccc2)c(-c2ccccc2)n1
- Activity (PC-12 [1]): 54%
- Activity (PC-12 [2]): 59%
- Activity (PC-12 [3]): Non-toxic
- Activity (PC-12 [4]): Non-toxic
- Activity (PC-12 [5]): 45%
- fold change (FC) (PC-12 [6]): 1.64
- fold change (FC) (PC-12 [7]): 1.56

SMILES: CCCCSc1nnc(-c2ccccc2)c(-c2ccccc2)n1
- Activity (PC-12 [8]): inactive

SMILES: CCCSc1nnc(-c2ccc(Cl)cc2)c(-c2ccc(Cl)cc2)n1
- Activity (PC-12 [1]): 45%
- Activity (PC-12 [2]): 60%
- Activity (PC-12 [3]): Non-toxic
- Activity (PC-12 [4]): Non-toxic
- Activity (PC-12 [5]): 40%
- fold change (FC) (PC-12 [6]): 1.92
- fold change (FC) (PC-12 [7]): 1.89

SMILES: CCCCSc1nnc(-c2ccc(Cl)cc2)c(-c2ccc(Cl)cc2)n1
- Activity (PC-12 [1]): 50%
- Activity (PC-12 [2]): 63%
- Activity (PC-12 [3]): Non-toxic
- Activity (PC-12 [4]): Non-toxic
- Activity (PC-12 [5]): 40%
- fold change (FC) (PC-12 [6]): 1.83
- fold change (FC) (PC-12 [7]): 1.78

SMILES: CCSc1nnc(-c2ccc(Cl)cc2)c(-c2ccc(Cl)cc2)n1
- Activity (PC-12 [2]): 58%
- Activity (PC-12 [3]): Non-toxic
- Activity (PC-12 [4]): Non-toxic
- Activity (PC-12 [5]): 40%
- fold change (FC) (PC-12 [6]): 2
- fold change (FC) (PC-12 [7]): 2

SMILES: CSc1nnc(-c2ccccc2)c(-c2ccccc2)n1
- Activity (PC-12 [1]): 47%
- Activity (PC-12 [2]): 53%
- Activity (PC-12 [3]): Non-toxic
- Activity (PC-12 [4]): Non-toxic
- Activity (PC-12 [5]): 35%
- fold change (FC) (PC-12 [6]): 1.91
- fold change (FC) (PC-12 [7]): 1.79

SMILES: CSc1nnc(-c2ccc(Cl)cc2)c(-c2ccc(Cl)cc2)n1
- Activity (PC-12 [1]): 83%
- Activity (PC-12 [2]): 88%
- Activity (PC-12 [3]): Non-toxic
- Activity (PC-12 [4]): Non-toxic
- Activity (PC-12 [9]): Active
- Activity (PC-12 [5]): 20%
- Activity (PC-12 [10]): Active
- Activity (PC-12 [11]): Active
- fold change (FC) (PC-12 [6]): 4.59
- fold change (FC) (PC-12 [7]): 4.04

SMILES: CCCSc1nnc(-c2ccccc2)c(-c2ccccc2)n1
- Activity (PC-12 [8]): inactive
- Activity (PC-12 [9]): inactive
- Activity (PC-12 [10]): inactive
- Activity (PC-12 [11]): inactive
